Bioassay records (PubChem BioAssay)
Shown are actives, neighbours in structure and some others; about 3.3% of the full set was active somewhere.
TDP2 inh: TDP2 (human) inhibition, absorbance primary screen | inhibition, % at 12.8 µM | recombinant TDP2, T5PNP hydrolysis, p-nitrophenol absorbance 415 nm | hit rate 0.34% among 370,000;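 active means inhibition above the mean of all tested compounds plus 3 SD, set per campaign, cut at about 25% in these data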
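Evaluation: % inhibition relative to enzyme-containing and enzyme-free wells. Material: recombinant human TDP2. Benchmarks: enzyme-free and DMSO wells. Timing: enzyme reaction with compound for 2 h at 37 °C. Compound dosing: 12.8 µM only. Measured by: p-Nitrophenol epi absorbance. Reagent: T5PNP substrate at 5 mM, a TopII-DNA adduct mimic. Replication: single well per compound.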
LEDGF integ inh: blocks HIV-1 LEDGF/p75-dependent DNA integration. TR-FRET IN-LEDGF/p75 DNA integration, Eu/Cy5. inhibition, % at 3.7 µM. hit rate 0.64% among 370,000;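 active means inhibition above the screen-wide mean plus 3 SD, cut at about 13% in these data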;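 further: signal is the Cy5 over europium emission ratio at 671 and 618 nm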
MBD2 inh: blocks human MBD2 binding to methylated DNA | hit rate 0.31% among 370,000 | AID 686964 | inhibition, % at 4.4 µM | TR-FRET, MBD2 binding to methylated oligonucleotide | Q9UBB5; in the data active means inhibition above about 13%
Target sequence (Q9UBB5 whole entry, looked up): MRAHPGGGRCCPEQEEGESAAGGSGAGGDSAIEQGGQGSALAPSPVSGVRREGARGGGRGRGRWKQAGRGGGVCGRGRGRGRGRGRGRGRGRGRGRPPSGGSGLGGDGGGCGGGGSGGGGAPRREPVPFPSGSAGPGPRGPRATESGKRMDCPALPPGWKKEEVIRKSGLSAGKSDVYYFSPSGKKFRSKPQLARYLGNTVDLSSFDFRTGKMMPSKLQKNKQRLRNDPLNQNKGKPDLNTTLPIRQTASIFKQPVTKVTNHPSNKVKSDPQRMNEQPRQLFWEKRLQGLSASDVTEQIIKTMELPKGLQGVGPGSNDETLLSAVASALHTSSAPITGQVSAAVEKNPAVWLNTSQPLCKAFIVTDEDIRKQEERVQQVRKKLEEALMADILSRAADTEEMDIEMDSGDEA
PRMT1 FP inh: inhibitors of human PRMT1 | Q99873 | recombinant PRMT1, activity-based probe fluorescence polarization | inhibition, % at 2.79 µM | hit rate 1.3% among 370,000 | AID 652257;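 active means inhibition above about 21% made by adding two undisclosed values, limit read from the data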
UHRF1 MBD2 ctr: blocks human UHRF1 binding to methylated DNA; hit rate 0.75% among 370,000; AID 687016; inhibition, % at 4.4 µM; UHRF1 binding to methylated oligo, TR-FRET; Q96T88; in the data active means inhibition above about 21%;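 further: UHRF1 SRA domain binding a hemimethylated CpG hairpin DNA probe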
SIAE inh: inhibitors of human sialic acid acetylesterase SIAE; Q9HAT2; SIAE FP-Rh probe binding, fluorescence polarization; inhibition, % at 9.66 µM; hit rate 0.69% among 370,000; AID 1053197;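 active means inhibition above a cutoff: mean of compounds within the control limits plus 3 SD of those, cut at about 17% in these data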
TDP2 confirm: confirmation of human TDP2 inhibitors; shares compounds with TDP2 inh; recombinant human TDP2, absorbance read-out; inhibition, % at 12.8 µM; hit rate 22% among 1,100; AID 743263; in the data active means inhibition above about 25%
IN multimer up: counter-screen for LEDGF/p75 integration inhibitors: HIV-1 integrase multimerization activators; shares compounds with LEDGF integ inh; TR-FRET HIV-1 integrase multimerization, biochemical; activation, % at 7.7 µM; hit rate 17% among 2,000; in the data active means activation above about 8.9%
TRFRET interf: counter-screen for LEDGF/p75 integration inhibitors: TR-FRET optical interference | shares compounds with LEDGF integ inh | TR-FRET optical interference counterscreen, HIV-1 IN multimerization | inhibition, % at 7.7 µM | 2,000 tested, under 10 active;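 active means inhibition above the mean over all tested compounds plus 3 SD, which no compound reached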
IN-LEDGF confirm: LEDGF/p75-dependent HIV-1 integration inhibition, confirmation. TR-FRET LEDGF/p75-dependent HIV-1 integration, biochemical. AID 1053136. shares compounds with LEDGF integ inh. hit rate 36% among 2,000. inhibition, % at 3.7 µM; in the data active means inhibition above about 14%
A number is an active result; - = inactive; . = no result given.

SMILES	TDP2 inh	LEDGF integ inh	MBD2 inh	PRMT1 FP inh	UHRF1 MBD2 ctr	SIAE inh	TDP2 confirm	IN multimer up	TRFRET interf	IN-LEDGF confirm
CCN(CC)C(=O)CC[C@@H]1CC[C@]2(CCCN(Cc3ccccc3)C2)O1	-	-	-	-	-	-	.	.	.	.
Nn1cnnc1N/N=C/c1ccc(Cl)cc1Cl	73	48	-	-	-	-	-	-	-	-
COc1ccc(N)c2c1OCCC2=O	34	19	-	-	-	-	-	-	-	-
CN(C(=O)c1cccc(NC(=O)Cc2ccc(NC(=O)C3CCCN(C(=O)c4ccccc4)C3)cc2)c1)C1CC1 (stereo not drawn)	-	-	-	-	-	-	.	.	.	.
CCCCn1c(NC(=O)c2ccc(Br)o2)c(S(=O)(=O)c2ccccc2)c2nc3ccccc3nc21	67	17	-	-	-	-	-	-	-	21
COc1ccc(-n2c(SCC(=O)Nc3ccc(S(=O)(=O)Nc4nccs4)cc3)nnc2-c2cccs2)cc1	-	-	-	-	-	-	.	.	.	.
COC(=O)c1cc(C)nc2c1C(=O)C(=O)C=C2N1CCOCC1	87	38	-	-	-	-	89	-	-	78
O=C1C=C(N2CCCCC2)c2ccccc2C1=O	70	29	-	-	-	-	85	-	-	67
COc1cc(C(=S)N2CCN(c3cccc(Cl)c3)CC2)ccc1O	-	-	-	-	-	-	.	.	.	.
CC1=NN(c2ccc(C)cc2C)C(=O)C1C(c1ccccc1O)C1C(=O)N(c2ccc(C)cc2C)N=C1C (stereo not drawn)	79	29	-	-	-	-	-	-	-	-
CCOc1cc(/C=N/Nc2nnc(C)n2N)ccc1OC(C)=O	43	30	-	-	-	-	-	-	-	-
COCCN1CSC(=S)N(Cc2ccco2)C1	-	-	-	-	-	-	.	.	.	.
O=S(=O)(Nc1ccc(O)c2ccccc12)c1cccs1	50	26	-	-	-	-	30	-	-	-
Cc1ccccc1CN1CCCCC(NC(=O)c2ccc3ccccc3c2)C1=O (stereo not drawn)	-	-	-	-	-	-	.	.	.	.
COc1cc(C2C(C#N)=C(N)Oc3c2c(-c2ccccc2)nn3-c2ccccc2)cc(OC)c1OC (stereo not drawn)	80	19	-	-	-	23	-	-	-	-
O=C1C=C(O)c2cccc(O)c2C1=O	32	22	-	25	-	-	-	-	-	14
CN(C(=S)Nc1cccnc1)c1ccc(O)cc1	30	29	-	33	-	-	-	-	-	-
CC(C)C[C@H]1COc2cc(F)ccc2S(=O)(=O)N1C	-	-	-	-	-	-	.	.	.	.
CCCCCn1c(NC(=O)c2ccco2)c(S(=O)(=O)c2ccc(C)cc2)c2nc3ccccc3nc21	69	17	-	-	-	-	-	17	-	21
COC(=O)C[C@H]1CC[C@@H]2[C@H](COc3ccc(NC(=O)c4ccccc4OC)cc3C(=O)N2C)O1	-	-	-	-	-	-	.	.	.	.
Clc1cccc(CSc2ncnc3sc4c(c23)CCCC4)c1	-	-	-	-	-	-	.	.	.	.
CC1CN(C(=O)Nc2ccccc2)c2ccccc2-[n+]2ccsc21 (stereo not drawn)	-	-	-	-	-	-	.	.	.	.
COc1ccc(-c2[nH][nH]c(=O)c2NC(=O)c2ccccc2Br)cc1	-	-	-	-	-	-	.	.	.	.
CC(C)(C)c1nnc(N/N=C/c2cc(Br)ccc2O)n(N)c1=O	-	-	-	-	-	-	.	.	.	.
CCc1ccc(S(=O)(=O)/N=C2\C=C(Nc3cccc(C(=O)O)c3)C(=O)c3ccccc32)cc1	69	47	-	-	-	-	74	-	-	74
CCN(CC)C(=O)CC[C@@H]1CC[C@]2(CCCN(C(=O)c3ccco3)C2)O1	-	-	-	-	-	-	.	.	.	.
COc1ccc(/C=N/Nc2nncn2N)cc1Br	75	70	-	-	-	-	-	-	-	-
Cc1ccc(C(=O)NC2CCCCN(C(C)C)C2=O)cc1 (stereo not drawn)	-	-	-	-	-	-	.	.	.	.
